Results as given in ChEMBL document CHEMBL5058577, “EUbOPEN Chemogenomics Library 2 (Multiplex)” (2022).

System: U2OS
Assay: Multiplex assay against U2OS
Type: toxicity, cell-based
Conditions: human
Procedure, shortened: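 On a CQ1 microscope at 37°C and 5% CO2, live cells were imaged after compound addition. They had been stained at seeding with Hoechst33342, BioTracker Green Microtubule Cytoskeleton Dye, MitoTracker Red and Annexin V Alexa Fluor 680. CellPathfinder machine-learning gating assigned cells to Hoechst high-intensity objects or normal cells, normal cells to healthy, pyknosed or fragmented nuclei, and pyknosed cells to mitotic or apoptotic. Tubulin, mitochondrial-mass and membrane-permeability phenotypes are per cents of healthy-nucleus cells.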

[1] = 12 h, 1 µM, compound concentration 1 uM, replicate 1
[2] = 12 h, 1 µM, compound concentration 1 uM, replicate 2
[3] = 12 h, 10 µM, compound concentration 10 uM, replicate 1
[4] = 12 h, 10 µM, compound concentration 10 uM, replicate 2
[5] = 24 h, 1 µM, compound concentration 1 uM, replicate 1
[6] = 24 h, 1 µM, compound concentration 1 uM, replicate 2
[7] = 24 h, 10 µM, compound concentration 10 uM, replicate 1
[8] = 24 h, 10 µM, compound concentration 10 uM, replicate 2
[9] = 48 h, 1 µM, compound concentration 1 uM, replicate 1
[10] = 48 h, 1 µM, compound concentration 1 uM, replicate 2
[11] = 48 h, 10 µM, compound concentration 10 uM, replicate 1
[12] = 48 h, 10 µM, compound concentration 10 uM, replicate 2

Cc1c(CC(=O)O)c2cccnc2n1Cc1ccc(S(C)(=O)=O)cc1C(F)(F)F [FEVIPIPRANT]
Population Apoptotic (%) [1]: 80%
Population Fragmented Nuclei (%) [1]: 25%
Population Healthy Nuclei (%) [1]: 64%
Population Hoechst High Intensity Objects (%) [1]: 1%
Population Membrane Permeable-Phenotype (%) [1]: 2%
Population Mitochondria Different-Phenotype (%) [1]: 2%
Population Mitotic Cells (%) [1]: 19%
Population Normal (%) [1]: 98%
Population Pyknosed Nuclei (%) [1]: 9%
Population Tubulin-Different-Phenotype (%) [1]: 0%
Total Cell Count [1]: 224
Population Apoptotic (%) [2]: 50%
Population Fragmented Nuclei (%) [2]: 22%
Population Healthy Nuclei (%) [2]: 72%
Population Membrane Permeable-Phenotype (%) [2]: 8%
Population Mitochondria Different-Phenotype (%) [2]: 1%
Population Mitotic Cells (%) [2]: 50%
Population Pyknosed Nuclei (%) [2]: 5%
Population Tubulin-Different-Phenotype (%) [2]: 9%
Total Cell Count [2]: 118
Population Apoptotic (%) [3]: 90%
Population Fragmented Nuclei (%) [3]: 27%
Population Healthy Nuclei (%) [3]: 65%
Population Hoechst High Intensity Objects (%) [3]: 2%
Population Membrane Permeable-Phenotype (%) [3]: 3%
Population Mitochondria Different-Phenotype (%) [3]: 0%
Population Mitotic Cells (%) [3]: 9%
Population Normal (%) [3]: 97%
Population Pyknosed Nuclei (%) [3]: 7%
Population Tubulin-Different-Phenotype (%) [3]: 1%
Total Cell Count [3]: 287
Population Apoptotic (%) [4]: 100%
Population Fragmented Nuclei (%) [4]: 22%
Population Healthy Nuclei (%) [4]: 73%
Population Hoechst High Intensity Objects (%) [4]: 0%
Population Membrane Permeable-Phenotype (%) [4]: 8%
Population Mitochondria Different-Phenotype (%) [4]: 3%
Population Mitotic Cells (%) [4]: 0%
Population Normal (%) [4]: 99%
Population Pyknosed Nuclei (%) [4]: 3%
Population Tubulin-Different-Phenotype (%) [4]: 4%
Total Cell Count [4]: 116
Population Apoptotic (%) [5]: 80%
Population Fragmented Nuclei (%) [5]: 20%
Population Healthy Nuclei (%) [5]: 71%
Population Hoechst High Intensity Objects (%) [5]: 2%
Population Membrane Permeable-Phenotype (%) [5]: 1%
Population Mitochondria Different-Phenotype (%) [5]: 3%
Population Mitotic Cells (%) [5]: 20%
Population Normal (%) [5]: 97%
Population Pyknosed Nuclei (%) [5]: 8%
Population Tubulin-Different-Phenotype (%) [5]: 1%
Total Cell Count [5]: 256
Population Apoptotic (%) [6]: 66%
Population Fragmented Nuclei (%) [6]: 17%
Population Healthy Nuclei (%) [6]: 74%
Population Hoechst High Intensity Objects (%) [6]: 0%
Population Membrane Permeable-Phenotype (%) [6]: 9%
Population Mitochondria Different-Phenotype (%) [6]: 0%
Population Mitotic Cells (%) [6]: 33%
Population Normal (%) [6]: 100%
Population Tubulin-Different-Phenotype (%) [6]: 10%
Total Cell Count [6]: 145
Population Apoptotic (%) [7]: 96%
Population Fragmented Nuclei (%) [7]: 20%
Population Healthy Nuclei (%) [7]: 70%
Population Hoechst High Intensity Objects (%) [7]: 0%
Population Membrane Permeable-Phenotype (%) [7]: 5%
Population Mitochondria Different-Phenotype (%) [7]: 3%
Population Mitotic Cells (%) [7]: 3%
Population Normal (%) [7]: 99%
Population Pyknosed Nuclei (%) [7]: 8%
Population Tubulin-Different-Phenotype (%) [7]: 3%
Total Cell Count [7]: 326
Population Apoptotic (%) [8]: 100%
Population Fragmented Nuclei (%) [8]: 12%
Population Healthy Nuclei (%) [8]: 78%
Population Hoechst High Intensity Objects (%) [8]: 1%
Population Membrane Permeable-Phenotype (%) [8]: 8%
Population Mitochondria Different-Phenotype (%) [8]: 2%
Population Mitotic Cells (%) [8]: 0%
Population Normal (%) [8]: 98%
Total Cell Count [8]: 119
Population Apoptotic (%) [9]: 65%
Population Fragmented Nuclei (%) [9]: 18%
Population Healthy Nuclei (%) [9]: 71%
Population Hoechst High Intensity Objects (%) [9]: 2%
Population Membrane Permeable-Phenotype (%) [9]: 4%
Population Mitochondria Different-Phenotype (%) [9]: 3%
Population Mitotic Cells (%) [9]: 34%
Population Normal (%) [9]: 97%
Population Pyknosed Nuclei (%) [9]: 10%
Population Tubulin-Different-Phenotype (%) [9]: 2%
Total Cell Count [9]: 379
Population Apoptotic (%) [10]: 90%
Population Fragmented Nuclei (%) [10]: 20%
Population Healthy Nuclei (%) [10]: 67%
Population Membrane Permeable-Phenotype (%) [10]: 8%
Population Mitochondria Different-Phenotype (%) [10]: 5%
Population Mitotic Cells (%) [10]: 9%
Population Pyknosed Nuclei (%) [10]: 12%
Population Tubulin-Different-Phenotype (%) [10]: 9%
Total Cell Count [10]: 187
Population Apoptotic (%) [11]: 91%
Population Fragmented Nuclei (%) [11]: 17%
Population Healthy Nuclei (%) [11]: 73%
Population Hoechst High Intensity Objects (%) [11]: 1%
Population Membrane Permeable-Phenotype (%) [11]: 4%
Population Mitochondria Different-Phenotype (%) [11]: 3%
Population Mitotic Cells (%) [11]: 8%
Population Normal (%) [11]: 98%
Population Pyknosed Nuclei (%) [11]: 8%
Population Tubulin-Different-Phenotype (%) [11]: 3%
Total Cell Count [11]: 408
Population Apoptotic (%) [12]: 100%
Population Fragmented Nuclei (%) [12]: 15%
Population Healthy Nuclei (%) [12]: 76%
Population Hoechst High Intensity Objects (%) [12]: 3%
Population Membrane Permeable-Phenotype (%) [12]: 5%
Population Mitochondria Different-Phenotype (%) [12]: 1%
Population Mitotic Cells (%) [12]: 0%
Population Normal (%) [12]: 96%
Total Cell Count [12]: 158
